Assay results from different studies.
Protocols differ between the studies behind these lines.
Target: NT-3 growth factor receptor (NTRK3, Homo sapiens, UniProt Q16288)

SMILES | assay | conditions | remaining binding [%]
CNC(=O)Nc1ccc2c(c1)CC[C@@]21OC(=O)N(CC(=O)N(Cc2ccc(F)cc2)[C@@H](C)C(F)(F)F)C1=O | cell-free assay, competition with immobilised ligand | 1 µM | 84
O=C(c1ccc(Nc2nccc(-c3cc4ccccc4s3)n2)cc1)N1CCC(N2CCCC2)CC1 | binding, competition with immobilised ligand | 1 µM | 71
CO[C@@H](C)c1c(Nc2ccc([C@H](N(C)C(=O)C3CCS(=O)(=O)CC3)C(F)(F)F)cc2)cnc2cc(Cl)nn12 | cell-free assay, competition with immobilised ligand | 1 µM | 100
O=C(c1ccc(Nc2ncc(Cl)c(-c3cc4ccccc4s3)n2)cc1)N1CCC(N2CCCC2)CC1 | binding, competition with immobilised ligand | 1 µM | 36
CCN1CCN(Cc2ccc(C(=O)Nc3ccc(C)c(Oc4ccc5c(c4)CC(=O)N5)c3)cc2C(F)(F)F)CC1 | binding, competition with immobilised ligand | 1 µM | 68
C[C@H]1CCN(c2nccc(-c3cnn4ncccc34)n2)C1 | binding | 1 µM | 63
CCC(=O)N[C@H]1CC[C@@H](C(=O)N(C)c2ccc(-c3nc4ccccc4o3)cc2)C1 | cell-free assay, competition with immobilised ligand | 1 µM | 32
CN(C)c1nccc(-c2cnn3ncccc23)n1 | binding | 1 µM | 72
C[C@@H](c1ccc(-n2cnc3c(N)ncnc32)cc1)N1CCc2nn(C)c(Cc3ccccc3)c2C1=O | binding, competition with immobilised ligand | 0.1 µM | 40
Nc1ncc2c(n1)-c1c([nH]c3ccc(C#CC4CC4)cc13)CCCC2 | binding, competition with immobilised ligand | 1 µM | 99
N[C@H]1CCN(c2nccc(-c3cnn4ncccc34)n2)C1 | binding | 1 µM | 85
O=c1nc(-c2ccccn2)sc2ccccc12 | cell-free assay, competition with immobilised ligand | 1 µM | 72
COc1cnc(Nc2cccc(S(N)(=O)=O)c2)nc1N1CCN(c2ccccc2)C(=O)C1 | binding, competition with immobilised ligand | 1 µM | 100
COc1ncc2cc3ccccc3nc2c1C#N | cell-free assay, competition with immobilised ligand | 5 µM | 74
COc1ccnn2ncc(-c3ccnc(N(C)C)n3)c12 | binding | 1 µM | 81
Cn1cc(Cl)c2c(Oc3c(F)cc(Nc4cc(Cl)nc(N)n4)cc3F)ccnc21 | cell-free assay, competition with immobilised ligand | 0.1 µM | 76
O=C(Nc1c[nH]nc1C(=O)NC1CCNCC1)c1cc(F)cc(F)c1 | binding, competition with immobilised ligand | 1 µM | 100
F[C@@H]1CCN(c2nccc(-c3cnn4ncccc34)n2)C1 | binding | 1 µM | 100
C[C@H](NC(=O)c1cnc2n1[C@](C)(Cc1ccc(C#N)cc1)C(=O)N2c1cc(Cl)c(F)c(Cl)c1)C(=O)NC1(c2ccccn2)CC1 | cell-free assay, competition with immobilised ligand | 1 µM | 100
Cc1cnc(Nc2ccc(C(=O)N3CCC(N4CCCC4)CC3)cc2)nc1-c1cc2ccccc2s1 | binding, competition with immobilised ligand | 1 µM | 16
Cc1cc(NC(=O)c2cccc(S(F)(F)(F)(F)F)c2)cc(-n2ccn3nc(-c4cccnc4)cc23)c1 | cell-free assay, competition with immobilised ligand | 1 µM | 27.2
CN(C)c1nccc(-c2cnc3ncccn23)n1 | binding | 1 µM | 78
